Assay results reported in ChEMBL document CHEMBL1128269, “Synthesis and biological evaluation of NK1 antagonists derived from L-tryptophan” (J Med Chem, 1995).
pIC50: −log10 of the molar value. Each block holds one compound with its values, some of them ahead of it.

Legend:
[1] = biological target: T1, Substance-P receptor (Homo sapiens, UniProt P25103); test: Binding affinity against human Tachykinin receptor 1 expressed in CHO cells was measured by its ability to displace [125I]- Tyr-8 substance P.; format: cell-based
T1 sequence (P25103 whole entry): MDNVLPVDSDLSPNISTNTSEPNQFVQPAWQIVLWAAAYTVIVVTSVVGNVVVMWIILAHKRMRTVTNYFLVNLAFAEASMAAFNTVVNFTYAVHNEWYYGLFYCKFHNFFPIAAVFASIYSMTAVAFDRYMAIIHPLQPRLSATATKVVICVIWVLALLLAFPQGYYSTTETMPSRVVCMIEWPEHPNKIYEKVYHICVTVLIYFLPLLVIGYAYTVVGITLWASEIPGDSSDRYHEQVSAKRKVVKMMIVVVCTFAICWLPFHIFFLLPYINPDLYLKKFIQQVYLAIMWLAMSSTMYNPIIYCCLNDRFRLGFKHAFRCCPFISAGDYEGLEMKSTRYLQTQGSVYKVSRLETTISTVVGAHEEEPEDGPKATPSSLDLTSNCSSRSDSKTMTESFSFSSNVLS

[2] = test system: Cavia porcellus; test: Inhibition of substance P-induced dermal plasma extravasation in the guinea pig 1 hr after oral dose; format: functional; conditions: PIG1, Plasma, read-out: ID50 (the source's name)
How it was run: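 Guinea pigs were dosed orally 1 h before 0.5 pmol substance P was injected into the dorsal skin. Evans blue was given iv before the challenge. Plasma leakage was quantified from dye levels in the skin around the injection sites, and ID50 was expressed in mg/kg.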

[3] = biological target: T1, Substance-P receptor; test: Binding affinity against wild type human Tachykinin receptor 1 expressed in CHO cells was measured by its ability to displace [125I]- Tyr-8 substance P.; format: cell-based
[4] = biological target: Substance-P receptor (Homo sapiens, UniProt P25103, Q165A); test: Binding affinity against Gln165Ala mutant type human Tachykinin receptor 1 expressed in CHO cells was measured by its ability to displace [125I]- Tyr-8 substance P.; format: cell-based
Sequence of Substance-P receptor (Homo sapiens, UniProt P25103, Q165A) (P25103 whole entry Q165A): as the sequence (P25103 whole entry) above, with Q165A counted along it

[5] = test system: Mustela putorius furo; test: Maximum change in the mean arterial blood pressure in the anesthetized ferret of substane P at 0.3 mg/Kg intravenous bolus; format: functional
How it was run: (§1)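 Pentobarbitone-induced (40 mg/kg ip), barbitalone-maintained (300 mg/kg ip) ferret anesthesia; trachea cannulated, ventilated with room air; blood pressure recorded via femoral artery, compounds given via femoral vein as rising cumulative iv boluses in distilled water (1 mL/kg) or poly(ethylene glycol) (0.5 mL/kg), matched vehicle controls. Maximum change in mean arterial pressure, mean ± SD, at least three determinations.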

[6] = test system: Mustela putorius furo; test: Effect on heart rate of substance P antagonist was determined as change heart rate in the anesthetized ferret at 0.1 mg/Kg intravenous bolus; format: functional
How it was run: (§2)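 Ferrets anesthetized with sodium pentobarbitone (40 mg/kg ip), maintained with sodium barbitalone (300 mg/kg ip); tracheal cannula with artificial ventilation on room air; femoral artery cannulated for recording, femoral vein for dosing. Rising cumulative iv bolus doses, in distilled water (1 mL/kg) or poly(ethylene glycol) (0.5 mL/kg), with matched vehicle controls. Change in heart rate, mean ± SD of at least three determinations.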

[7] = test system: Mustela putorius furo; test: Effect on heart rate of substance P antagonist was determined as change heart rate in the anesthetized ferret at 3 mg/Kg intravenous bolus; format: functional; how it was run: as §2
[8] = test system: Mustela putorius furo; test: Maximum change in the mean arterial blood pressure in the anesthetized ferret of substane P at 0.1 mg/Kg intravenous bolus; format: functional; how it was run: as §1
[9] = test system: Mustela putorius furo; test: Maximum change in the mean arterial blood pressure in the anesthetized ferret of substane P at 1 mg/Kg intravenous bolus; format: functional; how it was run: as §1
[10] = test system: Mustela putorius furo; test: Effect on heart rate of substance P antagonist was determined as change heart rate in the anesthetized ferret at 1 mg/Kg intravenous bolus; format: functional; how it was run: as §2
[11] = test system: Mustela putorius furo; test: Maximum change in the mean arterial blood pressure in the anesthetized ferret of substane P at 3 mg/Kg intravenous bolus; format: functional; how it was run: as §1
[12] = test system: Mustela putorius furo; test: Effect on heart rate of substance P antagonist was determined as change heart rate in the anesthetized ferret at 0.3 mg/Kg intravenous bolus; format: functional; how it was run: as §2
[13] = test system: Mustela putorius furo; test: Maximum change in the mean arterial blood pressure in the anesthetized ferret of substance P at 0.3 mg/Kg intravenous bolus; format: functional; how it was run: as §1
[14] = test system: Mustela putorius furo; test: Maximum change in the mean arterial blood pressure in the anesthetized ferret of substance P at 1 mg/Kg intravenous bolus; format: functional
How it was run: (§3)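 Ferrets were anesthetized with sodium pentobarbitone (40 mg/kg ip), maintained with sodium barbitalone (300 mg/kg ip), tracheally cannulated and ventilated with room air. Blood pressure was recorded via the femoral artery. Rising cumulative iv bolus doses (vehicle: distilled water, 1 mL/kg, or PEG, 0.5 mL/kg) went in via the femoral vein, with vehicle controls. Maximum change in mean arterial pressure is mean ± SD, n≥3.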

[15] = test system: Mustela putorius furo; test: Maximum change in the mean arterial blood pressure in the anesthetized ferret of substance P at 0.1 mg/Kg intravenous bolus; format: functional; how it was run: as §1
[16] = test system: Mustela putorius furo; test: Maximum change in the mean arterial blood pressure in the anesthetized ferret of substance P at 3 mg/Kg intravenous bolus; format: functional; how it was run: as §3

pIC50 [1]: 9.15
SMILES: CN(C)CCCC(=O)N[C@@H](Cc1c[nH]c2ccccc12)C(=O)CCc1cc(C(F)(F)F)cc(C(F)(F)F)c1
ED50 [2]: 4 mg/kg

SMILES: FC(F)(F)c1cccc(CO[C@H]2C3CCN(CC3)[C@H]2C(c2ccccc2)c2ccccc2)c1
pIC50 [3]: 7.28
pIC50 [1]: 7.28
pIC50 [4]: 5.68

pIC50 [1]: 9.43
SMILES: O=C(CCC1CCNCC1)N[C@@H](Cc1c[nH]c2ccccc12)C(=O)CCc1cc(C(F)(F)F)cc(C(F)(F)F)c1

SMILES: COc1ccccc1CN[C@H]1C2CCN(CC2)[C@H]1C(c1ccccc1)c1ccccc1 [CP-96345]
MABP [5]: 21
Change in heart rate [6]: 7
Change in heart rate [7]: 65
MABP [8]: 11
MABP [9]: 46
Change in heart rate [10]: 21
MABP [11]: 63
Change in heart rate [12]: 13

pIC50 [1]: 9.33
SMILES: O=C(CCc1ccncc1)N[C@@H](Cc1c[nH]c2ccccc12)C(=O)CCc1cc(C(F)(F)F)cc(C(F)(F)F)c1

pIC50 [1]: 5.99
SMILES: Cc1cc(C)cc(CN(C)C(=O)[C@H](Cc2c[nH]c3ccccc23)NC(=O)c2ccccc2)c1

SMILES: O=C(CCc1cc(C(F)(F)F)cc(C(F)(F)F)c1)[C@H](Cc1c[nH]c2ccccc12)NC(=O)C12CCN(CC1)CC2
Change in heart rate [6]: 3
pIC50 [3]: 9.00
pIC50 [1]: 9.05
MABP [13]: 4
MABP [14]: 18
MABP [15]: 2
Change in heart rate [7]: 1
Change in heart rate [10]: 1
ED50 [2]: 1.8 mg/kg
Change in heart rate [12]: 2
MABP [16]: 34
pIC50 [4]: 8.10

pIC50 [1]: 6.12
SMILES: CC(=O)N[C@H](COCc1cc(C)cc(C)c1)Cc1c[nH]c2ccccc12

pIC50 [3]: 9.62
pIC50 [1]: 9.77
pIC50 [4]: 8.85
SMILES: O=C(CCCN1CCOCC1)N[C@@H](Cc1c[nH]c2ccccc12)C(=O)CCc1cc(C(F)(F)F)cc(C(F)(F)F)c1

pIC50 [1]: 8.42
SMILES: O=C(Cc1cnc[nH]1)N[C@@H](Cc1c[nH]c2ccccc12)C(=O)CCc1cc(C(F)(F)F)cc(C(F)(F)F)c1

pIC50 [1]: 9.22
SMILES: CN(C)CCCCC(=O)N[C@@H](Cc1c[nH]c2ccccc12)C(=O)CCc1cc(C(F)(F)F)cc(C(F)(F)F)c1

pIC50 [3]: 9.40
pIC50 [1]: 9.30
pIC50 [4]: 8.00
SMILES: O=C(Cc1ccncc1)N[C@@H](Cc1c[nH]c2ccccc12)C(=O)CCc1cc(C(F)(F)F)cc(C(F)(F)F)c1
MABP [14]: -20
ED50 [2]: 1.9 mg/kg

pIC50 [1]: 9.22
SMILES: O=C(CCN1CCCCC1)N[C@@H](Cc1c[nH]c2ccccc12)C(=O)CCc1cc(C(F)(F)F)cc(C(F)(F)F)c1

pIC50 [1]: 9.52
SMILES: O=C(CCCN1CCCC1)N[C@@H](Cc1c[nH]c2ccccc12)C(=O)CCc1cc(C(F)(F)F)cc(C(F)(F)F)c1

SMILES: COc1ccccc1CN[C@H]1CCCN[C@H]1c1ccccc1 [CP-99994]
MABP [13]: 13
MABP [14]: 12
MABP [15]: 10
ED50 [2]: 1.6 mg/kg

pIC50 [3]: 8.70
pIC50 [1]: 8.46
pIC50 [4]: 8.40
SMILES: O=C(CN1CCOCC1)N[C@@H](Cc1c[nH]c2ccccc12)C(=O)CCc1cc(C(F)(F)F)cc(C(F)(F)F)c1

SMILES: CN(C)CCC(=O)N[C@@H](Cc1c[nH]c2ccccc12)C(=O)CCc1cc(C(F)(F)F)cc(C(F)(F)F)c1
ED50 [2]: 10 mg/kg
